Consider 22 molecules from ChEMBL document CHEMBL1135519, “Structure-activity relationships on phenylalanine-containing inhibitors of histone deacetylase: in vitro enzyme inhibition, induction of differentiation, and inhibition of proliferation in Friend leukemic cells” (J Med Chem, 2002).

Assay [1] deals with Friend leukemia cell line. Nature of the assay: Tested […] for the inhibition of proliferation of friend leukemic cells. Format: functional. The settings on record: Mus musculus. The method in brief:
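MEL DS19 murine erythroleukemia (Friend) cells, log phase, kept in DMEM with 10% FBS and penicillin/streptomycin at 37 °C in 5% CO2. Seeded at 4 × 10⁴ cells/well with serial compound dilutions; screened at 10 and 50 µM, then dose-response. DMSO at 0.1% in controls. Cells counted by Casy counter after 72 h. Proliferation given as percent of solvent control.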

The target of assay [2] is T1, Histone deacetylase HD2 (Zea mays, UniProt Q94F81).
T1 sequence (Q94F81 whole entry): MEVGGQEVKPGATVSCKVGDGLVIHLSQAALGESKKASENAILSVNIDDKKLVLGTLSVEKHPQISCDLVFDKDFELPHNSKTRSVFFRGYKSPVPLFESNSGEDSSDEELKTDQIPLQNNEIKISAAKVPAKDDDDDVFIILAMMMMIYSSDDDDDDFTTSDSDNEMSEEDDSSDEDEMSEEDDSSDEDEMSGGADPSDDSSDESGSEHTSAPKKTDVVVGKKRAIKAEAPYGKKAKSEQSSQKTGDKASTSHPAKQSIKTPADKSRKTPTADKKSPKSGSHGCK
Nature of the assay: Inhibition of in vitro enzyme activity measured in a highly purified maize Histone deacetylase 2 preparation.

Assay [3] has as its target Histone deacetylase. Nature of the assay: Inhibition of in vitro enzyme activity measured in partially purified rat liver Histone deacetylase preparation. The format is tissue-based.

With `COC(=O)[C@@H](NC(=O)CCCCCCC(=O)NO)C(C)C`, the IC50 (as a rule, the concentration that inhibits the measured activity by half) in assay [1] was 6.2 µM; in assay [2] it was 900 nM; in assay [3], 380 nM.

Turning to `O=C(CCCCCCC(=O)N[C@@H](Cc1cccc2ccccc12)C(=O)NCCc1ccccc1)NO`, the 50% inhibitory concentration (IC50) in assay [1] turned out to be 15 µM; in assay [2], 35 nM; in assay [3], 310 nM.

`COC(=O)[C@H](Cc1ccc(-c2ccccc2)cc1)NC(=O)CCCCCCC(=O)NO`: the IC50 in assay [1] was determined as 0.84 µM; in assay [2], 210 nM; in assay [3] it was 290 nM.

With `COC(=O)[C@H](Cc1ccc2ccccc2c1)NC(=O)CCCCCCC(=O)NO`, the IC50 in assay [1] was 5.2 µM; in assay [2] it was 40 nM; in assay [3], 510 nM.

Regarding `O=C(CCCCCCC(=O)N[C@@H](Cc1ccccc1)C(=O)N1CCCC1)NO`, the IC50 in assay [1] was > 100 µM; in assay [2], 520 nM; in assay [3], 330 nM.

On to `COC(=O)[C@H](Cc1ccccc1)NC(=O)CCCCCCC(=O)NO`, for which the IC50 in assay [1] amounted to 15 µM; in assay [2], 500 nM; in assay [3], 800 nM.

On to `O=C(CCCCCCC(=O)N[C@@H](Cc1ccccc1)C(=O)NCc1ccccc1)NO`, for which the IC50 worked out at 69 µM in assay [1], 140 nM in assay [2] and 460 nM in assay [3].

With `NC(=O)[C@H](Cc1ccccc1)NC(=O)CCCCCCC(=O)NO`, the values for the IC50 in assay [1], in assay [2] and in assay [3] were 64 µM, 1100 nM and 840 nM, respectively.

With `COC(=O)[C@@H](Cc1ccccc1)NC(=O)CCCCCCC(=O)NO`, the IC50 was determined as 28 µM in assay [1], 760 nM in assay [2] and 880 nM in assay [3].

Take `COC(=O)[C@H](Cc1cccc2ccccc12)NC(=O)CCCCCCC(=O)NO`: the IC50 worked out at 22 µM in assay [1], 360 nM in assay [2] and 130 nM in assay [3].

Regarding `O=C(CCCCCCC(=O)NO)NO` [SUBEROHYDROXAMIC ACID], the IC50 turned out to be 320 nM in assay [2] and 1150 nM in assay [3].

For the molecule `COC(=O)[C@H](Cc1ccc(OC)cc1)NC(=O)CCCCCCC(=O)NO`, the IC50 came out at 11 µM in assay [1], 250 nM in assay [2] and 800 nM in assay [3].

For the molecule `O=C(CCCCCCC(=O)N[C@@H](Cc1ccccc1)C(=O)NCCc1ccccc1)NO`, the IC50 in assay [1] came to 72 µM; in assay [2], 330 nM; in assay [3] it was 260 nM.

Turning to `O=C(CCCCCCC(=O)N[C@H](Cc1ccccc1)C(=O)NCCc1ccccc1)NO`, the IC50 came to 76 µM in assay [1], 340 nM in assay [2] and 390 nM in assay [3].

As to `COC(=O)[C@H](Cc1c[nH]c2ccccc12)NC(=O)CCCCCCC(=O)NO`, the IC50 is 13 µM in assay [1], 120 nM in assay [2] and 320 nM in assay [3].

The molecule `CC(/C=C/C(=O)NO)=C\[C@@H](C)C(=O)c1ccc(N(C)C)cc1` [TRICHOSTATIN] showed an IC50 in assay [1] of 0.04 µM.

As for `COC(=O)[C@H](Cc1ccc([N+](=O)[O-])cc1)NC(=O)CCCCCCC(=O)NO`, the values for the IC50 in assay [1], in assay [2] and in assay [3] were 35 µM, 850 nM and 1340 nM, respectively.

On to `O=C(CCCCCCC(=O)N[C@H](Cc1ccccc1)C(=O)O)NO`, for which the values for the IC50 in assay [1], in assay [2] and in assay [3] were > 100 µM, 750 nM and 1540 nM, respectively.

For the molecule `COC(=O)[C@H](Cc1cccs1)NC(=O)CCCCCCC(=O)NO`, the IC50 is 5.9 µM in assay [1], 700 nM in assay [2] and 410 nM in assay [3].

As to `O=C(CCCCCCC(=O)N[C@@H](Cc1ccccc1)C(=O)Nc1ccccc1)NO`, the figures for the IC50 in assay [1] and in assay [3] were 15 µM and 790 nM, respectively.

With `O=C(CCCCCCC(=O)Nc1ccccc1)NO` [VORINOSTAT], the IC50 is 0.99 µM in assay [1] and 1000 nM in assay [2].

As for `O=C(CCCCCCC(=O)N[C@@H](Cc1ccccc1)C(=O)NCCCc1ccccc1)NO`, the IC50 in assay [1] turned out to be 58 µM; in assay [2], 380 nM; in assay [3] it was 1010 nM.
